Assay results published in PMC4140444 (Drug Design, Development and Therapy, 2014).

What was measured:
[1] = Cytotoxicity, MTT assay on normal embryonic lung cells; assay type: cell-based; conditions: human, MRC-5 normal embryonic lung cells
Procedure, shortened: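 MRC-5 cells grown in DMEM with 10% fetal bovine serum and 100 U/mL penicillin–streptomycin, seeded at 5×10³–2×10⁴ cells/well, then held 24 h at 37°C in 5% CO2. Serial dilutions of test compound added in an equal volume of medium, with doxorubicin (positive) and DMSO (negative) controls, for 48 h. MTT applied for 2–4 h; formazan dissolved in DMSO with sonication; read at 550 nm against a 650 nm reference. IC50 is the concentration giving 50% growth inhibition versus the DMSO control.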

[2] = molecular target: T1, CYP19 (a recombinant human aromatase) (Homo sapiens, UniProt P11511); assay: Aromatase inhibition assay; assay type: biochemical; conditions: screened at 12.5 μM
T1 sequence (P11511 1-503): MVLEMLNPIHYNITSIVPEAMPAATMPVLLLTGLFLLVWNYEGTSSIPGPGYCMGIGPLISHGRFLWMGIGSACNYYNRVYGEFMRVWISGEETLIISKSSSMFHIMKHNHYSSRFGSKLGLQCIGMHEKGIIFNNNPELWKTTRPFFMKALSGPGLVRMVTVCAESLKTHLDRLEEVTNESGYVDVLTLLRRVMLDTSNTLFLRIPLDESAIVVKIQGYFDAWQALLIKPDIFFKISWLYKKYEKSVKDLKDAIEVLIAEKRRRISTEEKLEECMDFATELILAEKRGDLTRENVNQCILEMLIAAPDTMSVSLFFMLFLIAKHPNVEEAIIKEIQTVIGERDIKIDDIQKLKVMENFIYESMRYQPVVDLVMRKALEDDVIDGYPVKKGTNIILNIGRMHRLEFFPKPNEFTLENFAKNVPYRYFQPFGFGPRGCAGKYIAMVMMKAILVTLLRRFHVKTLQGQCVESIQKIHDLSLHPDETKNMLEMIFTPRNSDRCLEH

[3] = tested on: human breast cancer MCF-7 cell line; conditions: cited from earlier work

Structure (SMILES)	IC50 at 48 h [1]	Aromatase inhibitory activity (IC50 column, activity class) [2]	Cytotoxic activity against MCF-7 [3]
O=c1[nH]cc([N+](=O)[O-])c(=O)[nH]1 [Compound 2, 5-nitrouracil]	> 50 µg/mL	Inactive ^b	–
O=c1[nH]cc(I)c(=O)[nH]1 [Compound 3, 5-iodouracil]	> 50 µg/mL	Inactive ^b	–
Oc1cccc2cccnc12 [Compound 1, 8-hydroxyquinoline]	6.27 ± 0.58 µM	Inactive ^b	substantial cytotoxic activity
COc1cccc2c1C(=O)c1c(O)c3c(c(O)c1C2=O)C[C@@](O)(C(=O)CO)C[C@@H]3O[C@H]1C[C@H](N)[C@H](O)[C@H](C)O1 [Doxorubicin]	> 50 µg/mL	–	–
